“And” between values parts separate entries of the source, which are not always exact repeats. Identical values can stand only once.
Experiments:
Cavia porcellus [1] = species on record: Cavia porcellus; assay: Concentration required to prolong the effective refractory period (ERP) by 25% in isolated guinea pig left atria; format: functional
Procedure, shortened: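 Isolated guinea pig left atria were studied by the extrastimulus technique. The molar concentration raising ERP by 25% (ED25) was determined. Values are the mean of two similar determinations, ±4%.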

Cavia porcellus [2] = species on record: Cavia porcellus; assay: The degree of cardiac depression produced by a concentration of 10 E-4 M was determined in guinea pig; format: functional
Procedure, shortened: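 Cardiac depression was measured at 10⁻⁴ M in the isolated guinea pig left atrial preparation and taken as an index of class I activity.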

Cavia porcellus [3] = species on record: Cavia porcellus; assay: Action potential duration (APD90) repolarization in guinea pig right papillary muscle was determined at concentration 10E-6 M; format: functional, Muscle tissue
Procedure, shortened: (§1)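 Isolated guinea pig right papillary muscle exposed to the concentration given in each line. Action potential duration was read at 50% and 90% repolarization, and phase 0 maximum rate of depolarization (MRD) was also recorded. Values are means ± SD of 30 or 31 observations from three preparations, compared with control by t test.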

Cavia porcellus [4] = species on record: Cavia porcellus; assay: Action potential duration (APD50) repolarization in guinea pig right papillary muscle was determined at concentration 5 x 10E-9 M; format: functional, Muscle tissue; procedure, shortened: as §1
Cavia porcellus [5] = species on record: Cavia porcellus; assay: Action potential duration (APD50) repolarization in guinea pig right papillary muscle was determined at concentration 5 x 10E-8 M; format: functional, Muscle tissue; procedure, shortened: as §1
[6] = Oral bioavailability in dog; format: ADME, organism-based, Canis lupus familiaris; conditions: in vivo
Cavia porcellus [7] = species on record: Cavia porcellus; assay: Maximum rate of depolarization (MRD) during phase 0 in guinea pig right papillary muscle was determined at concentration 2 x 10E-5 M; format: functional, Muscle tissue; procedure, shortened: as §1
Cavia porcellus [8] = species on record: Cavia porcellus; assay: Action potential duration (APD90) repolarization in guinea pig right papillary muscle was determined at concentration 5 x 10E-8 M; format: functional, Muscle tissue; procedure, shortened: as §1
Cavia porcellus [9] = species on record: Cavia porcellus; assay: Action potential duration (APD50) repolarization in guinea pig right papillary muscle was determined at concentration 10E-6 M; format: functional, Muscle tissue; procedure, shortened: as §1
Cavia porcellus [10] = species on record: Cavia porcellus; assay: Maximum rate of depolarization (MRD) during phase 0 in guinea pig right papillary muscle was determined at concentration 5 x 10E-8 M; format: functional, Muscle tissue; procedure, shortened: as §1
Cavia porcellus [11] = species on record: Cavia porcellus; assay: Action potential duration (APD50) repolarization in guinea pig right papillary muscle was determined at concentration 2 x 10E-5 M; format: functional, Muscle tissue; procedure, shortened: as §1
[12] = Distribution coefficient at pH 7.4; format: physicochemical; conditions: octanol/water
Cavia porcellus [13] = species on record: Cavia porcellus; assay: Maximum rate of depolarization (MRD) during phase 0 in guinea pig right papillary muscle was determined at concentration 10E-6 M; format: functional, Muscle tissue; procedure, shortened: as §1
[14] = Oral bioavailability in man; format: ADME, organism-based; conditions: human, in vivo
Cavia porcellus [15] = species on record: Cavia porcellus; assay: Maximum rate of depolarization (MRD) during phase 0 in guinea pig right papillary muscle was determined at concentration 5 x 10E-9 M; format: functional, Muscle tissue; procedure, shortened: as §1
Cavia porcellus [16] = species on record: Cavia porcellus; assay: Action potential duration (APD90) repolarization in guinea pig right papillary muscle was determined at concentration 5 x 10E-9 M; format: functional, Muscle tissue; procedure, shortened: as §1

SMILES	ED25 (Cavia porcellus [1]) [µM]	Cardiac depression (Cavia porcellus [2]) [%]	further results
CN(CCOc1ccc(CC(N)=O)cc1)CCc1ccc(NS(C)(=O)=O)cc1	10	7	
COC(=O)c1ccc(OCCN(C)CCc2ccc(NS(C)(=O)=O)cc2)cc1	4.1	47	
CN(CCOc1ccc(C(N)=O)cc1)CCc1ccc(NS(C)(=O)=O)cc1	1.5	7	
CN(CCSc1ccc(NS(C)(=O)=O)cc1)CCc1ccc(NS(C)(=O)=O)cc1	0.3	21	
CN(CCCCc1ccc(NS(C)(=O)=O)cc1)CCc1ccc(NS(C)(=O)=O)cc1	67	32	
CN(CCOc1cccc(C(N)=O)c1)CCc1ccc(NS(C)(=O)=O)cc1	0.82	3	
CN(CCOC(c1ccccc1)c1ccc(NS(C)(=O)=O)cc1)CCc1ccc(NS(C)(=O)=O)cc1 (configuration not stated)	12	35	
CN(CCOc1cccc(NS(C)(=O)=O)c1)CCc1ccc(NS(C)(=O)=O)cc1	3	9	
CN(CCCc1ccc(NS(C)(=O)=O)cc1)CCc1ccc(NS(C)(=O)=O)cc1	2.7	23	
CN(CCOc1ccc(S(N)(=O)=O)cc1)CCc1ccc(NS(C)(=O)=O)cc1	2.2	7	
CCN(CC)C(=O)c1ccc(OCCN(C)CCc2ccc(NS(C)(=O)=O)cc2)cc1	32	9	
CN(CCOc1ccc(NS(C)(=O)=O)cc1Cl)CCc1ccc(NS(C)(=O)=O)cc1	18	16	
CN(CCc1ccc(NS(C)(=O)=O)cc1)CCc1ccc(NS(C)(=O)=O)cc1	2	20	
Cc1ccc(NS(C)(=O)=O)c(OCCN(C)CCc2ccc(NS(C)(=O)=O)cc2)c1.Cl	17	24	
CN(CCCCOc1ccc(NS(C)(=O)=O)cc1)CCc1ccc(NS(C)(=O)=O)cc1.Cl	40	23	
Cc1ccc(OCCN(C)CCc2ccc(NS(C)(=O)=O)cc2)c(C(N)=O)c1.Cl	1	22	
CNC(=O)Nc1ccc(OCCN(C)CCc2ccc(NS(C)(=O)=O)cc2)cc1.Cl	70	0	
CN(CCOc1ccccc1NS(C)(=O)=O)CCc1ccc(NS(C)(=O)=O)cc1.Cl	2.5	19	
CN(CCOc1ccc(C(F)(F)F)cc1)CCc1ccc(NS(C)(=O)=O)cc1.Cl	90	30	
CNC(=O)c1ccc(OCCN(C)CCc2ccc(NS(C)(=O)=O)cc2)cc1.Cl	1.5	5	
CN(CCCOc1ccc(NS(C)(=O)=O)cc1)CCc1ccc(NS(C)(=O)=O)cc1.Cl	20	44	
CN(CCOc1ccc(C(=O)N2CCOCC2)cc1)CCc1ccc(NS(C)(=O)=O)cc1.Cl	20	15	
CN(CCOc1ccc(NS(C)(=O)=O)cc1)CCc1ccc(NS(C)(=O)=O)cc1 [DOFETILIDE]	0.13	0	APD90 (Cavia porcellus [3]): 288 ms; APD50 (Cavia porcellus [4]): 170 ms; APD50 (Cavia porcellus [5]): 197 ms; bioavailability [6]: 72%; MRD (Cavia porcellus [7]): 273 V s-1; APD90 (Cavia porcellus [8]): 246 ms; APD50 (Cavia porcellus [9]): 223 ms; MRD (Cavia porcellus [10]): 273 V s-1; APD50 (Cavia porcellus [11]): 209 ms; logD [12]: 0.96; MRD (Cavia porcellus [13]): 269 V s-1; bioavailability [14]: 100%; MRD (Cavia porcellus [15]): 261 V s-1; APD90 (Cavia porcellus [16]): <209 ms and <273 ms
CC(C)NCC(O)c1ccc(NS(C)(=O)=O)cc1 (configuration not stated) [SOTALOL]	200	5	
